Sampled rows, rich in hits. Any-hit rate of the full collection: about 3.6%.
Hsp70 act: switches on Hsp70 transcription; 200,000 compounds, 0.04% hits; activation, % at 10 µM; HeLa Hsp70 promoter luciferase reporter, luminescence; scaled: vehicle 0, proteasome-inhibitor control 100%; AID 1203;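 active = activation above the mean across all tested compounds plus 3 SD, cutoff set per campaign, cut at about 5.5% in these data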
STAT3 activator: STAT3 signaling activation; U3A cells, IL-6 STAT3-luciferase reporter, luminescence; 100% = signal with IL-6 EC80 alone; activation (% of control), % at 5.6 µM; 190,000 compounds, 0.91% hits; AID 871;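 active = activation above the screen-wide mean of compound activation plus 3 SD, cut at about 130% in these data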
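Detection: reporter luminescence signal / Assay system: STAT1-lacking human U3A cells, STAT3 luciferase reporter / Incubation: compound pre-incubation 1 h before IL-6, then 6 h stimulation at 37 °C / Control set: IL-6-only high control / Read-out: % activation relative to IL-6 control / Probe or stimulus: Interleukin-6, 33 ng/mL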
AHR activator: human AHR activation | P35869 | AHR-responsive luciferase reporter cells, luminescence | activation, % at 5 µM | 320,000 compounds, 2.5% hits | AID 2796; in the data active = activation above about 47%
Target sequence (P35869 whole entry, looked up): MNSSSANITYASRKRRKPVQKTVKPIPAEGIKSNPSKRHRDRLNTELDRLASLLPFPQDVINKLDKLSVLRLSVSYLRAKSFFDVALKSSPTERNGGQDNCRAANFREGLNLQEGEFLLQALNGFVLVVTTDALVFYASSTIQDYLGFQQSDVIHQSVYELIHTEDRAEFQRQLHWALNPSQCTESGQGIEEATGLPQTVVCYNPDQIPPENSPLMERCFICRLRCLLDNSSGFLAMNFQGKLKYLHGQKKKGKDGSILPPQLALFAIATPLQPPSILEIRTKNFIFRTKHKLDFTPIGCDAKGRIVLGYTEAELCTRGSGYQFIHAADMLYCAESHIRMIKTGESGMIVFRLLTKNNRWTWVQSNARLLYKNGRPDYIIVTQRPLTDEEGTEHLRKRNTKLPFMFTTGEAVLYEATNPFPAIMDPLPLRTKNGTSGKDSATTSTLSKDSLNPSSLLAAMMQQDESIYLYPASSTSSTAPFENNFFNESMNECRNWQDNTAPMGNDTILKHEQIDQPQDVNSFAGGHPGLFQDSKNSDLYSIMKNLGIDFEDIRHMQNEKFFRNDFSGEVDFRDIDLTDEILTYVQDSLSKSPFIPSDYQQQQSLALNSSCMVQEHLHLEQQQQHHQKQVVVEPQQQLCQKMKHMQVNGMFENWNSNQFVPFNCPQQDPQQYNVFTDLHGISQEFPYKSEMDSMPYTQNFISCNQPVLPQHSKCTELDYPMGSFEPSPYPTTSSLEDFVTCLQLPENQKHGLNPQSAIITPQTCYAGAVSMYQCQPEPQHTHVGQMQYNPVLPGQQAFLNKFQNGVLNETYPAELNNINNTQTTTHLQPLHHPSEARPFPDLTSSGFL
PolyA inhibitor: yeast polyadenylation inhibition; S. cerevisiae SKY197-pL101 polyadenylation reporter, beta-gal luminescence; efflux-impaired pdr1/pdr3 knockout yeast; score 100 = 6 SD above DMSO; activity score, % at 12 µM; 300,000 compounds, 0.02% hits; AID 1875;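 active = lowest replicate activity score at least 50, where 100 means six control SD above control mean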;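 note: yeast exposed to compound for 9 h at 30 °C; higher score means more reporter readthrough which indicates perturbed polyadenylation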
HSF1 inh: HSF1 inhibition. NIH3T3-HGL HSE-luciferase, MG132-induced, luminescence 8 h; active compounds read low. activity change, negative = inhibition, % at 7.5 µM (by protocol). 300,000 compounds, 0.77% hits. AID 2098;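 active = more than half of replicate wells show activity change below -50%, luminescence cut by over half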;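 note: luciferase reports HSF-1 transcriptional activity via heat shock element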
PERK inh: blocks human PERK kinase; CHO PERK-DD fusion, SEAP luminescence translation reporter; inhibition, % at 5.6 µM; 220,000 compounds, 0.17% hits; AID 1416;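 active = inhibition above the mean inhibition of all tested compounds plus 3 SD, set separately per screening campaign, cut at about 2.9% in these data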;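 note: PERK kinase domain activated by AP20187 dimerizer at 100 nM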
AHR act confirm: confirmation of human aryl hydrocarbon receptor activators; shares compounds with AHR activator; human cells, AHR-responsive luciferase reporter, luminescence; activation, % at 9 µM; 2,300 compounds, 87% hits; in the data active = activation above about 49%;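 note: HepG2 hepatoma cells carrying a DRE-driven firefly luciferase reporter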
PXR act counter: PXR activation, counter-screen for AHR activators | shares compounds with AHR activator | cell-based PXR reporter, luciferase luminescence | activation, % at 11.6 µM | 2,300 compounds, 88% hits; in the data active = activation above about 11%;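 note: human hepatoma DPX-2 cells expressing full-length human PXR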
Each line names hits and unclear results; the compound was inactive in the other large screens (follow-up assays come after a bar, where shown).

Cc1ccc(C(=O)N/C(=C\c2cccs2)C(=O)NCC2CCCO2)cc1C (stereo unspecified)	none
COc1ccc(C(=O)Nc2ccc(Nc3ccccc3)cc2)cc1[N+](=O)[O-]	none (no result: Hsp70 act, STAT3 activator, PERK inh)
Cc1c(NC(=O)COC(=O)c2ccccc2Cl)c(=O)n(-c2ccccc2)n1C	none
CC(C)n1c(SCC(=O)NCc2ccco2)nnc1C1CC1	none (no result: Hsp70 act, STAT3 activator, PERK inh)
Clc1ccc(SCCOCCN2CCCCC2)cc1	none
CN(C)c1ccc(NC2=C(Cl)C(=O)c3ccccc3C2=O)cc1	AHR activator 135 (no result: PolyA inhibitor) | AHR act confirm 76 | PXR act counter 13
CC(NC(=O)c1cc(F)c(F)c(F)c1F)c1ccc(-n2ccnc2)cc1 (stereo unspecified)	AHR activator 96 (no result: Hsp70 act, STAT3 activator, PERK inh) | AHR act confirm 50 | PXR act counter 18
COc1ccccc1-c1nnc(SCC(=O)Nc2c(Cl)cccc2Cl)o1	AHR activator 80 | AHR act confirm 95 | PXR act counter 83
CCCN(C(=O)c1cc(Cl)nc2ccccc12)c1c(N)n(Cc2ccccc2)c(=O)[nH]c1=O	none (no result: Hsp70 act, STAT3 activator, PolyA inhibitor, HSF1 inh, PERK inh)
CCCc1nc2c(=O)n(C)c(=O)nc-2n(C)n1	none (no result: AHR activator, PolyA inhibitor, HSF1 inh)
Cc1cc2oc(C(=O)NCc3ccncc3)c(C)c2cc1C	AHR activator 89 | AHR act confirm 50 | PXR act counter 28
CN1CCN(C2=Nc3cc(Cl)ccc3Nc3ccccc32)CC1	none
COc1ccc(NC(=O)C2CCC(=O)N2C(=O)OCc2ccccc2)cc1 (stereo unspecified)	none (no result: Hsp70 act, STAT3 activator, PERK inh)
O=C(CCC(=O)NNc1nc2ccccc2c2nc(-c3ccccc3)nn12)NCCCN1CCOCC1	AHR activator 83.7 | AHR act confirm 91.0 | PXR act counter 16.3
COc1cccc(N2CCN(C(=O)C3CCCN(c4ncnc5c4nc4n5CCCCC4)C3)CC2)c1 (stereo unspecified)	none (no result: Hsp70 act, STAT3 activator, PERK inh)
CC(C)N(Cc1ccccc1)C(=O)CN1C(=O)COc2ccc(S(=O)(=O)N3CCCCCC3)cc21	none (no result: Hsp70 act, STAT3 activator, PERK inh)
CC1CCCC(NC(=O)Cn2cc(C(F)(F)F)cc(Cl)c2=O)C1C (stereo unspecified)	none (no result: Hsp70 act, STAT3 activator, PolyA inhibitor, HSF1 inh, PERK inh)
Nc1ccccc1C#Cc1ccc2[nH]ccc2c1	AHR activator 94 (no result: Hsp70 act, STAT3 activator, PERK inh) | AHR act confirm 120 | PXR act counter 24
CCn1c2ccccc2c2cc(NC(=O)COc3ccccc3)ccc21	AHR activator 100 | AHR act confirm 89 | PXR act counter 60
Cc1ccc(N2C(=O)CC(C)(C)CC2=O)cc1Cl	none (no result: Hsp70 act, STAT3 activator, PERK inh)
CCCN1C(=O)c2cc(C(=O)Nc3ccc(OC)cc3OC)ccc2C1Nc1ccc(OC)cc1OC (stereo unspecified)	AHR activator 107.3 | AHR act confirm 79.0 | PXR act counter 64.4
Cc1cc(C)nc(NC(=O)c2cc(-c3ccc4c(c3)OCO4)nc3ccccc23)c1	AHR activator 89 (no result: Hsp70 act, STAT3 activator, PERK inh) | AHR act confirm 78 | PXR act counter 44
CSc1nc(Sc2ccccc2)c2ccccc2n1	none
COc1ccc(C2=CSC3=NCCN23)cc1Br	none (no result: Hsp70 act, STAT3 activator, PERK inh)
CC1CC(C)CN(C(=S)Nc2ccc(OC(F)F)cc2)C1 (stereo unspecified)	AHR activator 83 | AHR act confirm 64 | PXR act counter 118
Cc1ccc2nc(-c3cccnc3)oc2c1	AHR activator 89 | AHR act confirm 106 | PXR act counter 31
O=C(CCN1C(=O)c2ccccc2S1(=O)=O)Nc1cccc(F)c1	none (no result: Hsp70 act, STAT3 activator, PERK inh)
CC(C)(C)OC(=O)N1CCN(C(=O)c2[nH]cnc2C(=O)NCc2ccccc2)CC1	none (no result: Hsp70 act, STAT3 activator, PolyA inhibitor, HSF1 inh, PERK inh)
O=C(Nc1cccnc1)c1cnn2cccnc12	none
Cc1cccc(NC(=O)N2CCc3ccccc3C2)c1C	none (no result: Hsp70 act, STAT3 activator, AHR activator, PERK inh)
c1ccc(OCc2nnc3sc(-c4cccs4)nn23)cc1	AHR activator 139 | AHR act confirm 81 | PXR act counter 18
COc1cccc2[nH]c3c(N4CCCC(C)C4)ncnc3c12 (stereo unspecified)	AHR activator 81 | AHR act confirm 97 | PXR act counter 69
CC(=O)c1cccc(NC(=O)c2csc3c2CCCCC3)c1	none
C=CCn1cc(/C=C2/NC(=O)NC2=O)c2ccccc21	AHR activator 97.0 (no result: Hsp70 act, STAT3 activator) | AHR act confirm 90.7 | PXR act counter 35.3
COc1ccccc1C(c1nnnn1C(C)C)N1CCN(C(=O)c2ccco2)CC1 (stereo unspecified)	none (no result: Hsp70 act, STAT3 activator, PERK inh)
Cc1ccc(C(=O)Nc2nnc(Cc3ccccc3)s2)cc1	none (no result: Hsp70 act, STAT3 activator, PERK inh)
COc1ccc(OC)c(NC(=O)c2cc(-c3cc(Cl)ccc3O)n[nH]2)c1	none
CCOc1ccc(S(=O)(=O)N2CCN(C(=O)C3CSC4(C)CCC(=O)N34)CC2)cc1 (stereo unspecified)	none (no result: Hsp70 act, STAT3 activator, PolyA inhibitor, HSF1 inh, PERK inh)
COc1ccc(-c2[nH]c(-c3ccc(F)cc3)nc2SCC(=O)NCc2ccco2)cc1OC	AHR activator 80 | AHR act confirm 63 | PXR act counter 57
O=C(COC(=O)CC1CCCCC1)Nc1c(Cl)cccc1Cl	none (no result: Hsp70 act, STAT3 activator, PolyA inhibitor, HSF1 inh, PERK inh)
CCOc1ncccc1C(=O)Nc1nnc(C2CC2)s1	AHR activator 104 | AHR act confirm 95 | PXR act counter 36
Cc1nc(NC(=S)NC(=O)c2cncc(Br)c2)ccc1Br	none
O=C(Cc1nc2ccccc2[nH]1)c1ccc([N+](=O)[O-])cc1	none (no result: Hsp70 act, STAT3 activator)
COc1ccc(-c2[nH]c(-c3ccccc3)nc2SCC(=O)NCc2ccco2)cc1OC	AHR activator 121 | AHR act confirm 68 | PXR act counter 75
COc1ccccc1NC(=O)C1CCCN(c2cnccn2)C1 (stereo unspecified)	AHR activator 96 (no result: Hsp70 act, STAT3 activator, PERK inh) | AHR act confirm 80 | PXR act counter 24
COc1cc(C#Cc2c(-c3cncn3C)n(C)c3ccc(-c4ccc5cc[nH]c5c4)cc23)cc(OC)c1	AHR activator 106 (no result: Hsp70 act, STAT3 activator, PolyA inhibitor, HSF1 inh, PERK inh) | AHR act confirm 82 | PXR act counter 23
Cc1cc(N)ccc1N=Nc1c(C)n(C)n(-c2ccccc2)c1=O	AHR activator 87.4 | AHR act confirm 118.8 | PXR act counter 24.9
CCC1CCCN1Cn1cnc2c([nH]c3ccccc32)c1=O (stereo unspecified)	AHR activator 84 | AHR act confirm 78 | PXR act counter 54
Clc1ccccc1N=C1NN=C(c2cccs2)CS1	AHR activator 139.3 | AHR act confirm 130.1 | PXR act counter 35.9
CCCCn1c(N)c(N(CCOC)C(=O)c2ccc(C)o2)c(=O)[nH]c1=O	none (no result: Hsp70 act, STAT3 activator, PERK inh)
Cc1ccc(C)c(NC(=O)CCC(=O)NNS(=O)(=O)c2ccc(Cl)cc2)c1	none (no result: Hsp70 act, STAT3 activator, PolyA inhibitor, HSF1 inh, PERK inh)
CCC(C)C(=O)Nc1nnc(-c2cccs2)s1 (stereo unspecified)	AHR activator 84 (no result: PolyA inhibitor, HSF1 inh) | AHR act confirm 81 | PXR act counter 48
N#C/C(=C1/CCCCCN1)c1nc2ccccc2s1	AHR activator 87 | AHR act confirm 122 | PXR act counter 56
CCN(CC)c1ccc(/C=N/NC(=O)C2CC2)cc1	AHR activator 85 (no result: Hsp70 act, STAT3 activator, PERK inh) | AHR act confirm 77 | PXR act counter 44

High-throughput results as filed in PubChem.
